Data taken from ChEMBL document CHEMBL5678805, “Intermittent administration of MEK inhibitor GDC-0973 plus PI3K inhibitor GDC-0941 triggers robust apoptosis and tumor growth inhibition” (Cancer Res, 2012).
Active and inactive are the calls of the source. No cut-off for these calls is given here.

How the values were obtained:
[1] = biological target: Serine/threonine-protein kinase MARK2 (Homo sapiens, UniProt Q7KZI7); test: Inhibition of EMK1 (unknown origin)
[2] = test system: A-375; test: Antitumor activity against human A-375 cells xenografted in mouse assessed as decrease in pS6 level at 5 mg/kg, po administered for 4 days and measured after 2 hrs in presence of 4-(2-(1H-indazol-4-yl)-6-((4-(methylsulfonyl)piperazin-1-yl)methyl)thieno[3,2-d]pyrimidin-4-yl)morpholine; format: functional, organism-based; conditions: time 98.0 hrs
[3] = biological target: Protein kinase C alpha type (Homo sapiens, UniProt P17252); test: Inhibition of PKC alpha (unknown origin)
[4] = test system: 537-mel; test: Antitumor activity against human 537-mel cells harboring PTEN null mutation xenografted in mouse assessed as tumor growth inhibition at 10 mg/kg, po; format: functional; conditions: read-out: TGI
Summary of the method: (§1)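 Mice carrying human tumor xenografts dosed orally once daily for 21 consecutive days. Tumor volume measured by calipers as (L×W×W)/2. %TGI = 100×[1 − AUC(treatment/day)/AUC(vehicle/day)], using the area under the fitted growth curve relative to vehicle.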

[5] = biological target: Insulin-like growth factor 1 receptor (Homo sapiens, UniProt P08069); test: Inhibition of IGF1R (unknown origin)
[6] = biological target: Ribosomal protein S6 kinase beta-1 (Homo sapiens, UniProt P23443); test: Inhibition of p70S6K (unknown origin)
[7] = test system: A2058; test: Antitumor activity against human A2058 cells xenografted in mouse assessed as tumor growth inhibition at 15 mg/kg, po administered every third day for 21 days in presence of 4-(2-(1H-indazol-4-yl)-6-((4-(methylsulfonyl)piperazin-1-yl)methyl)thieno[3,2-d]pyrimidin-4-yl)morpholine; format: functional; conditions: A2058, 504 h, time 21 day, read-out: TGI
Summary of the method: (§2)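 Human tumor xenografts in mice. Drugs given orally, as single agents or combined with the PI3K inhibitor. Schedules were daily (QD) or every third day (Q3D) over 21 days. Tumor volume was measured by caliper as (L×W×W)/2. %TGI = 100×[1 − AUC(treatment/d)/AUC(vehicle/d)] from fitted growth curves, with group means. Tumor lysates were immunoblotted for pS6.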

[8] = test system: NCI-H2122; test: Antitumor activity against human NCI-H2122 cells harboring KRAS […]/LKB1 P281/TP53Q61L/C176Fl/CDKN2A mutant xenografted in mouse assessed as tumor growth inhibition at 10 mg/kg, po; format: functional; conditions: read-out: TGI
Summary of the method: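 NCI-H2122 (KRAS G12C) NSCLC xenografts in mice were dosed orally once daily for 21 consecutive days. Tumor volume was measured with calipers as (L×W×W)/2, and body weight was tracked. %TGI was derived from the area under the fitted growth curve per day versus vehicle. Group means with SEM were reported.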

[9] = biological target: Tyrosine-protein kinase ABL1 (Homo sapiens, UniProt P00519); test: Inhibition of Abl (unknown origin)
[10] = biological target: Serine/threonine-protein kinase Chk2 (Homo sapiens, UniProt O96017); test: Inhibition of CHK2 (unknown origin)
[11] = test system: Hs-578T; test: Antiproliferative activity against human Hs-578T cells assessed as reduction in cell viability incubated for 96 hrs in presence of 4-(2-(1H-indazol-4-yl)-6-((4-(methylsulfonyl)piperazin-1-yl)methyl)thieno[3,2-d]pyrimidin-4-yl)morpholine; format: functional, cell-based
[12] = test system: MeWo; test: Antiproliferative activity against human MeWo cells assessed reduction in cell viability incubated for 4 days in presence of 4-(2-(1H-indazol-4-yl)-6-((4-(methylsulfonyl)piperazin-1-yl)methyl)thieno[3,2-d]pyrimidin-4-yl)morpholine by celltiter-glo assay; format: functional; conditions: time 4 day
Summary of the method: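 4-day CellTiter-Glo viability read-out on melanoma lines, cells exposed to increasing concentrations of each inhibitor alone and in combination.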

[13] = test system: DLD-1; test: Antitumor activity against human DLD-1 cells harboring KRAS G13D/IDH1 G97D/SMO T640A/APC I1417 mutant xenografted in mouse assessed as tumor growth inhibition at 5 mg/kg, po; format: functional; conditions: read-out: TGI
Summary of the method: (§3)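 Single-agent dose ranging in human tumor xenograft mice at 2.5, 5 or 10 mg/kg oral. Tumor volume was measured by caliper as (L×W×W)/2. %TGI = 100×[1 − AUC(treatment/d)/AUC(vehicle/d)] from the fitted growth curve per dose group, relative to vehicle.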

[14] = Antitumor activity against human A375.X1 cells xenografted in mouse assessed as tumor growth inhibition at 3 mg/kg, po administered once a day for 21 days; format: functional; conditions: A375.X1, 504 h, read-out: TGI, time 21 day; summary of the method: as §2
[15] = test system: DLD-1; test: Antitumor activity against human DLD-1 cells xenografted in mouse assessed as tumor growth inhibition at 15 mg/kg, po administered once a day for 21 days in presence of 4-(2-(1H-indazol-4-yl)-6-((4-(methylsulfonyl)piperazin-1-yl)methyl)thieno[3,2-d]pyrimidin-4-yl)morpholine; format: functional; conditions: DLD-1, 504 h, time 21 day, read-out: TGI; summary of the method: as §2
[16] = test system: A-375; test: Antitumor activity against human A-375 cells harboring BRAF V600E/CDKN2A E61 mutant xenografted in mouse assessed as tumor growth inhibition at 2.5 mg/kg, po; format: functional; conditions: A-375, read-out: TGI; summary of the method: as §1
[17] = biological target: Beta-adrenergic receptor kinase 1 (Homo sapiens, UniProt P25098); test: Inhibition of GRK2 (unknown origin)
Sequence of Beta-adrenergic receptor kinase 1 (P25098 whole entry): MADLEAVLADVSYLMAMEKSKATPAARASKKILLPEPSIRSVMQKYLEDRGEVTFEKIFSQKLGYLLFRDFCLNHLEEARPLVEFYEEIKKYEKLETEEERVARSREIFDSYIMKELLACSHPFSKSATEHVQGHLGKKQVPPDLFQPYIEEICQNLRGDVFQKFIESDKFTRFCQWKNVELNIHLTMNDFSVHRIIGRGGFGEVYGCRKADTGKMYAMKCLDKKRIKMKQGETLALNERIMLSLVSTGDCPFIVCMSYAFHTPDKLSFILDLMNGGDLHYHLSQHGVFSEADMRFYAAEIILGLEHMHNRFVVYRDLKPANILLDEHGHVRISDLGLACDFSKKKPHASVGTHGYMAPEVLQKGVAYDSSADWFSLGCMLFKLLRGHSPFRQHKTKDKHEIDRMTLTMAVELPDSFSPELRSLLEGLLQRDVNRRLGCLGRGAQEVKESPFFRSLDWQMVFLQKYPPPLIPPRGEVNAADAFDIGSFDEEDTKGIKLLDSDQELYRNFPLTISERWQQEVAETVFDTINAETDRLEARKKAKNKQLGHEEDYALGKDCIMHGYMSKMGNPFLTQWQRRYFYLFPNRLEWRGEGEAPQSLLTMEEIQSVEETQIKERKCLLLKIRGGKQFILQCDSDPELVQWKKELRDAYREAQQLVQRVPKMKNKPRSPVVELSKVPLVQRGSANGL

[18] = biological target: Serine/threonine-protein kinase PAK 4 (Homo sapiens, UniProt O96013); test: Inhibition of PAK4 (unknown origin)
Sequence of Serine/threonine-protein kinase PAK 4 (O96013 whole entry): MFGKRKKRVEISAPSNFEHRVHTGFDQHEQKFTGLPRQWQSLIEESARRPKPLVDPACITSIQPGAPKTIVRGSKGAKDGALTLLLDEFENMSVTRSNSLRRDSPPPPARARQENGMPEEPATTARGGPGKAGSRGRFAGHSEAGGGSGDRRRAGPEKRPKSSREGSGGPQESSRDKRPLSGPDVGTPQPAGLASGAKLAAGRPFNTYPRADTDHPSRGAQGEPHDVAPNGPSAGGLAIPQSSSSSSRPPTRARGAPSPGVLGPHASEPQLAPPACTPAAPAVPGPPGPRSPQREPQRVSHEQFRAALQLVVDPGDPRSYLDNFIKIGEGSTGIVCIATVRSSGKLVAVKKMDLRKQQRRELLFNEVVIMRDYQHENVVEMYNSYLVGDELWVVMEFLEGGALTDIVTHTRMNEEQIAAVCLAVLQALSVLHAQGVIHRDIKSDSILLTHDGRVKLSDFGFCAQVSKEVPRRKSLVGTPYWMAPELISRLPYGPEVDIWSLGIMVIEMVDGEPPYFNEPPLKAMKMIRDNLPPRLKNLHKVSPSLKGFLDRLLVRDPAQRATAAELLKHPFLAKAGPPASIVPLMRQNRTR

[19] = test system: 888-mel; test: Inhibition of PI3K/MEK signaling pathway in human 888-mel cells assessed as decrease in ERK phosphorylation by incubated for 24 hrs by Western blot analysis; format: cell-based
[20] = biological target: Dual specificity mitogen-activated protein kinase kinase 6 (Homo sapiens, UniProt P52564); test: Inhibition of MKK6 (unknown origin)
Sequence of Dual specificity mitogen-activated protein kinase kinase 6 (P52564 whole entry): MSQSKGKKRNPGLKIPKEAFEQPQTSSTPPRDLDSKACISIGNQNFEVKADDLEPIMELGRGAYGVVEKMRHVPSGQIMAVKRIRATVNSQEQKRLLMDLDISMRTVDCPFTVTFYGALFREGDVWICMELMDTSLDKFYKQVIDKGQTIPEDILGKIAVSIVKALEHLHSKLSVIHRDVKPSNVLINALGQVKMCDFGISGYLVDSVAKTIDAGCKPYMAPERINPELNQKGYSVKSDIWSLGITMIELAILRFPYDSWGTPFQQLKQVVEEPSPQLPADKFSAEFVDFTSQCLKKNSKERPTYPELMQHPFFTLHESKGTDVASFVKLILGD

[21] = biological target: Death-associated protein kinase 1 (Homo sapiens, UniProt P53355); test: Inhibition of DAPK1 (unknown origin)
Sequence of Death-associated protein kinase 1 (P53355 whole entry): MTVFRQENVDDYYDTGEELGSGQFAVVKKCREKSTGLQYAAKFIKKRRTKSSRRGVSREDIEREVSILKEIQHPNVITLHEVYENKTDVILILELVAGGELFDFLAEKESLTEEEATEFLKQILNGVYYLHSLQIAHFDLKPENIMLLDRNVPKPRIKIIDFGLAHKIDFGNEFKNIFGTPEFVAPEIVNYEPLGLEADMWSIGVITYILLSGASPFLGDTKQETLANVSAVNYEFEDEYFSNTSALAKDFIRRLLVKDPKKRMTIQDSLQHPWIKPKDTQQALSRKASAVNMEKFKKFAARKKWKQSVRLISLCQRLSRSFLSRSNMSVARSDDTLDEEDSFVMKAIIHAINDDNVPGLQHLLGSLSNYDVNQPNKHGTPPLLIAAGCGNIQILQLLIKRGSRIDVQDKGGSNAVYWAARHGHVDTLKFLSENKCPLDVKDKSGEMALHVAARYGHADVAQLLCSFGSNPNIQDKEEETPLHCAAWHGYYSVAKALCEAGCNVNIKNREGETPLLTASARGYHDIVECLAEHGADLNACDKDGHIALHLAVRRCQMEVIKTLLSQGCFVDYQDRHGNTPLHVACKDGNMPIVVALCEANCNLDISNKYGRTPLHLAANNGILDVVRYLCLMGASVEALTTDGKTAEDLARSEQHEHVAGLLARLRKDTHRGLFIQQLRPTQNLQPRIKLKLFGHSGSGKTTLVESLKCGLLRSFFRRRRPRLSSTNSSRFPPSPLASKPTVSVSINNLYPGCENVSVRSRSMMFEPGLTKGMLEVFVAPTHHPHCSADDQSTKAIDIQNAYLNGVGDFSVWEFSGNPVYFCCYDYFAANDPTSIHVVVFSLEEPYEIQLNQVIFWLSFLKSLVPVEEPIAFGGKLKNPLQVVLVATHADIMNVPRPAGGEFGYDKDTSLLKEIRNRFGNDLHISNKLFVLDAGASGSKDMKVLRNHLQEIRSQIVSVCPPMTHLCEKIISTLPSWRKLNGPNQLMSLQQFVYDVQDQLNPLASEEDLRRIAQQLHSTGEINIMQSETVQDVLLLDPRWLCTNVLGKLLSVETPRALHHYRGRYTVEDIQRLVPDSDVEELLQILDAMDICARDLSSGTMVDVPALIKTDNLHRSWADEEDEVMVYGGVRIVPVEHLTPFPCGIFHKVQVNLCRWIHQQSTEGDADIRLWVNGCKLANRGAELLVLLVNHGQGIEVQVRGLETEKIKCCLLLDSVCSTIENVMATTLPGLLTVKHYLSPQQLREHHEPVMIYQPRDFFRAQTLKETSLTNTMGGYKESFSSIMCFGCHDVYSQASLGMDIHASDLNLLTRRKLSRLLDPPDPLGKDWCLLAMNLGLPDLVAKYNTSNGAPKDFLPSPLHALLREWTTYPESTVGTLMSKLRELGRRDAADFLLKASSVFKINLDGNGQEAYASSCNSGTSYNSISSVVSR

[22] = biological target: Rho-associated protein kinase 1 (Homo sapiens, UniProt Q13464); test: Inhibition of ROCK1 (unknown origin)
Sequence of Rho-associated protein kinase 1 (Q13464 whole entry): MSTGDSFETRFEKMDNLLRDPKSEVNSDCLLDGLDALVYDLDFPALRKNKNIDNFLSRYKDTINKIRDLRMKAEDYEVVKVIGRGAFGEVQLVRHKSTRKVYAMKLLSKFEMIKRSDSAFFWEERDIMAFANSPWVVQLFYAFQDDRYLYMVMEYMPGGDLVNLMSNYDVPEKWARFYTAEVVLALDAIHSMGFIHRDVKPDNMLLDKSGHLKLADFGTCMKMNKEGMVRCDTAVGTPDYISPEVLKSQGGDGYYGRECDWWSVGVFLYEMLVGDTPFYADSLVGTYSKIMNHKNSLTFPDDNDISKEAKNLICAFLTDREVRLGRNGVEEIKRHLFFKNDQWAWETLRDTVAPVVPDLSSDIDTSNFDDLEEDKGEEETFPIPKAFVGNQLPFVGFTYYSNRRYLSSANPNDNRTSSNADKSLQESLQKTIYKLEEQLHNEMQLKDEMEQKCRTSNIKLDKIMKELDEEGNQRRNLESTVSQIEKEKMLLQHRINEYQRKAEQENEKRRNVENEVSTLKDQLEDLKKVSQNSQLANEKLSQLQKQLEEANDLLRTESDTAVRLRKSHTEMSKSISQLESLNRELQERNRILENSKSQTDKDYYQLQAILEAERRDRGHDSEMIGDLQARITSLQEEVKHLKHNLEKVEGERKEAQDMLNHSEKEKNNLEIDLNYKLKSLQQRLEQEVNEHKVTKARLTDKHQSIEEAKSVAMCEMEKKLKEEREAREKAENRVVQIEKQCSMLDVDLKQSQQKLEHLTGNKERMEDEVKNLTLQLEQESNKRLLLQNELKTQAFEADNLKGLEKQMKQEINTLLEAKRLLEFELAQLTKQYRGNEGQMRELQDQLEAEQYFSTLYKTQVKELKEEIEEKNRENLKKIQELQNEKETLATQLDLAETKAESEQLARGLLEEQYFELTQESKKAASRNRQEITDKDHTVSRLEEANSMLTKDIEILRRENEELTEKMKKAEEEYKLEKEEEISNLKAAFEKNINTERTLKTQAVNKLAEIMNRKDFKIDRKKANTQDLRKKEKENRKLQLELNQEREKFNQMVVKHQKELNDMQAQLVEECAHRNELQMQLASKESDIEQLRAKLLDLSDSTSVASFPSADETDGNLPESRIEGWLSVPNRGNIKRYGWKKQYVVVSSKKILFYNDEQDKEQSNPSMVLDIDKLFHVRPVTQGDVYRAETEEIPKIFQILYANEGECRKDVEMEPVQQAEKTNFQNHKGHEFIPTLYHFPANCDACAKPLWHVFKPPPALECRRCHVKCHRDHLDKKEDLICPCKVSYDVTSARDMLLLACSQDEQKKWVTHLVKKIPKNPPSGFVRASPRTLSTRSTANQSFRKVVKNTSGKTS

[23] = test system: A549; test: Antitumor activity against human A549 cells harboring KRAS G12S/LKB1Q37/SMARCA4 Q729/CDKN2A mutant xenografted in mouse assessed as tumor growth inhibition at 10 mg/kg, po; format: functional; conditions: read-out: TGI; summary of the method: as §3
[24] = test system: A2058; test: Antitumor activity against human A2058 cells harboring BRAF V600E/PTEN deletion mutant xenografted in mouse assessed as suppression of ERK phosphorylation at 15 mg/kg, po administered every third day for 21 days and measured after 72 hrs post dose in presence of 4-(2-(1H-indazol-4-yl)-6-((4-(methylsulfonyl)piperazin-1-yl)methyl)thieno[3,2-d]pyrimidin-4-yl)morpholine by Western blot analysis; format: functional, organism-based; conditions: time 576.0 hrs
[25] = Antitumor activity against human A2058-X1 cells harboring BRAF V600E/PTEN L112Q/V175/TP53 V274F mutant xenografted in mouse assessed as tumor growth inhibition at 10 mg/kg, po; format: functional; conditions: A2058-X1, read-out: TGI; summary of the method: as §3

O=C(c1ccc(F)c(F)c1Nc1ccc(I)cc1F)N1CC(O)([C@@H]2CCCCN2)C1 [COBIMETINIB]
IC50 [1]: > 10 µM | Activity [2]: Active | IC50 [3]: > 10 µM | inhibition in vivo at 10 mg/kg [4]: 96% | IC50 [5]: > 10 µM | IC50 [6]: > 10 µM | inhibition in vivo at 15 mg/kg [7]: 83% | inhibition in vivo at 10 mg/kg [8]: 80% | IC50 [9]: > 10 µM | IC50 [10]: > 10 µM | Activity [11]: inactive | Activity [12]: 60% | inhibition in vivo at 5 mg/kg [13]: 50.2% | inhibition in vivo at 3 mg/kg [14]: 87% | inhibition in vivo at 15 mg/kg [15]: 69% | inhibition in vivo at 2.5 mg/kg [16]: 98% | IC50 [17]: > 10 µM | IC50 [18]: > 10 µM | inhibition [19]: Active | IC50 [20]: > 10 µM | IC50 [21]: > 10 µM | IC50 [22]: > 10 µM | inhibition in vivo at 10 mg/kg [23]: 108% | Activity [24]: Active | inhibition in vivo at 10 mg/kg [25]: 61%
